# In ChEMBL document CHEMBL4393742, “Structure-activity analysis of peptidic Chlamydia HtrA inhibitors” (Bioorg Med Chem, 2019):
# Active and inactive are the calls of the source. The calls are words filed in the database; no cut-off is given here. Square brackets hold non-standard residues; d marks the D form. Peptide text beside a SMILES is read from it. * marks the point of attachment. ξ: configuration not given here. Boc = CC(C)(C)OC(=O)*; ξV = CC(C)C(N)C(=O)O
# Experiments:
# [1] = Inhibition of bovine pancreas chymotrypsin using AAPF-pNA as substrate preincubated for 15 mins followed by substrate addition and measured every 15 secs for 5 mins; design: species or system Bos taurus
# Outline: (§1)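 Enzyme and inhibitor (in DMSO) were preincubated at 37 °C for 15 min in 0.10 M Tris-HCl, pH 8.1, with 0.02 M CaCl₂. The pNA substrate was added to start the reaction. A405 was monitored every 15 s over 5 min at 37 °C. Runs were in triplicate, and inhibition was expressed as percent enzyme activity remaining.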
# Neutrophil elastase = biological target: T1, Neutrophil elastase (Homo sapiens, UniProt P08246); experiment: Inhibition of human neutrophil elastase using AAPV-pNA as substrate preincubated for 15 mins followed by substrate addition and measured every 15 secs for 5 mins; outline: as §1
# T1 sequence (P08246 whole entry): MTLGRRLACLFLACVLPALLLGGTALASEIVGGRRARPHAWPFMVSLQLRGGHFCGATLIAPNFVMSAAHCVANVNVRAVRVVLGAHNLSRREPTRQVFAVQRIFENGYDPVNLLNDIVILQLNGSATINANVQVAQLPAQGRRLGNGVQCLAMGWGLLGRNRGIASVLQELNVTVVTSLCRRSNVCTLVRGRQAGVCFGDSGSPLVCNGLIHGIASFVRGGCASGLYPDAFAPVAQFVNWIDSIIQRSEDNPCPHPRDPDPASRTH
# [2] = (§2) Inhibition of recombinant chlamydia trachomatis serovar L2 434/Bu/ATCC VR-902B HtrA expressed in Escherichia coli BL21(DE3) using MeOCoum-ENLHLPLPIIF-NH-DNP as fluorescent mimotope preincubated for 20 mins followed by mimotope addition in presence of fluorophore 7-methoxycoumarin-4-acetic acid by plate reader based fluorescence assay; design: species or system Chlamydia trachomatis 434/Bu
# Trypsin = Trypsin (Homo sapiens, UniProt P07477+P07478+P35030); experiment: Inhibition of human trypsin using Nalpha-benzoyl-DL-R-pNA as substrate preincubated for 15 mins followed by substrate addition and measured every 15 secs for 5 mins; format: protein assay; outline: as §1
# [3] = test system: Chlamydia trachomatis 434/Bu; experiment: as §2, with “Potency index, ratio of JO146 IC50 to compound IC50 for inhibition” for “Inhibition”
# Chlamydia trachomatis [4] = experiment: (§3) Antibacterial activity against Chlamydia trachomatis D/UW-3/Cx strain infected in mouse McCoy cells assessed as inclusion forming units at 100 uM treated 16 hrs post infection measured at 44 hrs post-infection by Evan's blue staining based-confocal microscopic analysis (reference value: 62 +/- 8.5 10^5U/mL); format: functional
# Chlamydia pecorum [5] = experiment: as §3, with “pecorum IPA ATCC VR629” for “trachomatis D/UW-3/Cx strain”, “342.55646” for “62”, “6.53872” for “8.5”; format: functional
# Chlamydia trachomatis [6] = experiment: as §3, with “trachomatis D/UW-3/Cx infected in” for “trachomatis D/UW-3/Cx strain infected in”, “assessed as reduction in inclusion forming” for “assessed as inclusion forming”; format: functional
# [7] = test system: Chlamydia trachomatis 434/Bu; experiment: as §2, with “Activation of recombinant” for “Inhibition of recombinant”, “fluorescent mimotope at <50 uM preincubated for” for “fluorescent mimotope preincubated for”
# [8] = Inhibition of chlamydia trachomatis HtrA using MCA-ENLHLPLPIIF-DNP as substrate by FRET or pNA assay
# Outline: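 Recombinant CtHtrA at 0.5 mg/mL stock, preincubated with inhibitor in DMSO in 50 mM Tris/20 mM MgCl2, pH 7.0, for 20 min at 37 °C. Reaction started with quenched fluorescent peptide (methoxycoumarin fluorophore, DNP quencher; 1 mg/mL stock in 50% isopropanol). Fluorescence read immediately at ex 340/em 405 nm over 50 cycles.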
# Chlamydia pecorum [9] = experiment: Antibacterial activity against Chlamydia pecorum IPA ATCC VR629 infected in mouse McCoy cells assessed as reduction in inclusion forming units at 100 uM treated 16 hrs post infection measured at 44 hrs post-infection by Evan's blue staining based-confocal microscopic analysis (reference value: 342.55646 +/- 6.53872 10^5U/mL); format: functional
SMILES,IC50 [2] [µM],Ratio IC50 [3],Activity [7],IC50 [1] [µM],IC50 (Neutrophil elastase) [µM],IC50 (Trypsin) [µM],Activity (Chlamydia trachomatis [4]) [×10⁵ U/mL],Activity (Chlamydia pecorum [5]) [×10⁵ U/mL],Activity (Chlamydia trachomatis [6]) [log10CFU],IC50 [8] [µM],Activity (Chlamydia pecorum [9]) [log10CFU]
CCC(C)C(NC(=O)[C@@H]1CCCN1C(=O)[C@@H](NC(=O)OC(C)(C)C)[C@@H](C)CC)P(=O)(Oc1ccccc1)Oc1ccccc1 (mixture of isomers),86,,,1.28,0.84,> 500,0.1134,0.3958,,,
CCC[C@H](NC(=O)OC(C)(C)C)C(=O)N1CCC[C@H]1C(=O)NC(C(C)C)P(=O)(Oc1ccccc1)Oc1ccccc1 (mixture of isomers),56,,,> 500,0.45,> 500,17.0963,219.8,,,
CC[C@H](C)[C@H](NC(=O)OC(C)(C)C)C(=O)N1CCC[C@H]1C(=O)NC(C(C)C)P(=O)(Oc1ccccc1)Oc1ccccc1 (mixture of isomers),25,14.3,,> 500,0.4,> 500,0.5089,10.8851,,,
CC(C)C(NC(=O)[C@@H]1CCCN1C(=O)[C@H](C)NC(=O)OC(C)(C)C)P(=O)(Oc1ccccc1)Oc1ccccc1 (stereo not given in full),,,,,,,,,,47.2,
CCCC(NC(=O)[C@@H]1CCCN1C(=O)[C@@H](NC(=O)OC(C)(C)C)C(C)C)P(=O)(Oc1ccccc1)Oc1ccccc1 (mixture of isomers),> 500,inactive,,> 500,0.68,> 500,1.49,0.4583,,,
CC(C)[C@H](NC(=O)OC(C)(C)C)C(=O)N1CCC[C@H]1C(=O)NC(C(C)(C)C)P(=O)(Oc1ccccc1)Oc1ccccc1 (mixture of isomers),> 500,inactive,,> 500,> 500,> 500,0.217,5.344,,,
CCC(C)C(NC(=O)[C@@H]1CCCN1C(=O)[C@@H](NC(=O)OC(C)(C)C)C(C)(C)C)P(=O)(Oc1ccccc1)Oc1ccccc1 (mixture of isomers),> 500,inactive,,0.53,2.35,> 500,0.1099,0.2042,,,
CC(C)C(NC(=O)[C@@H]1CCCN1C(=O)[C@@H](NC(=O)OC(C)(C)C)C(C)(C)C)P(=O)(Oc1ccccc1)Oc1ccccc1 (mixture of isomers),9.3,33.3,,> 500,0.68,> 500,0.01548,0.03388,,,
CCC(C)C(NC(=O)[C@@H]1CCCN1C(=O)[C@@H](NC(=O)OC(C)(C)C)C(C)C)P(=O)(Oc1ccccc1)Oc1ccccc1 (mixture of isomers),18.4,20,,38.5,0.36,> 500,0.09231,43.9246,,,
CC(C)C(NC(=O)[C@@H]1CCCN1C(=O)[C@@H](NC(=O)OC(C)(C)C)C(C)C)P(=O)(Oc1ccccc1)Oc1ccccc1 (stereo not given in full),13 to 351,,,> 500,0.83,> 500,0.00434,,,12.5,

# Now from value to molecule, other results behind:
IC50 [2] [µM],Ratio IC50 [3],Activity [7],SMILES,IC50 [1] [µM],IC50 (Neutrophil elastase) [µM],IC50 (Trypsin) [µM],Activity (Chlamydia trachomatis [4]) [×10⁵ U/mL],Activity (Chlamydia pecorum [5]) [×10⁵ U/mL],Activity (Chlamydia trachomatis [6]) [log10CFU],IC50 [8] [µM],Activity (Chlamydia pecorum [9]) [log10CFU]
> 500,inactive,,CC(=O)C(=O)C(NC(=O)[C@@H]1CCCN1C(=O)[C@@H](NC(=O)OC(C)(C)C)C(C)C)C(C)C (mixture of isomers),> 500,1.35,> 500,86,,,,
> 500,inactive,,CCC(=O)C(=O)C(NC(=O)[C@@H]1CCCN1C(=O)[C@@H](NC(=O)OC(C)(C)C)C(C)C)C(C)C (mixture of isomers),> 500,4.71,> 500,57,351,,,
> 500,,Active,CC(C)C(NC(=O)[C@@H]1CCCN1C(=O)[C@@H](NC(=O)OC(C)(C)C)C(C)C)B(O)O (stereo not given in full),,,,0.09939,,3,,
> 500,inactive,,CC(C)C(NC(=O)[C@@H]1CCCN1C(=O)[C@@H](NC(=O)OC(C)(C)C)C(C)C)C(=O)C(N)=O (stereo not given in full),,,,29.07,,,,
> 500,inactive,,CC(C)C(NC(=O)[C@@H]1CCCN1C(=O)[C@@H](NC(=O)OC(C)(C)C)C(C)C)C(=O)C(=O)C1CC1 (mixture of isomers),> 500,,> 500,55.0347,,,,
> 500,inactive,,CCC(C)C(NC(=O)[C@@H]1CCCN1C(=O)[C@@H](NC(=O)OC(C)(C)C)C(C)(C)C)C(=O)c1nc2ccccc2s1 (mixture of isomers),> 500,4.83,> 500,2.829,0.2193,,,
> 500,inactive,,CCN(C)C(=O)C(NC(=O)[C@@H]1CCCN1C(=O)[C@@H](NC(=O)OC(C)(C)C)C(C)C)C(C)C (stereo not given in full),,,,34.5497,,,,
> 500,inactive,,CC(C)C(NC(=O)[C@@H]1CCCN1C(=O)[C@@H](NC(=O)OC(C)(C)C)C(C)C)C(=O)N(C)C1CC1 (stereo not given in full),,,,8.3844,,,,
> 500,inactive,,CCCC(NC(=O)[C@@H]1CCCN1C(=O)[C@@H](NC(=O)OC(C)(C)C)C(C)C)C(=O)c1nccs1 (stereo not given in full),> 500,> 150,> 500,,,,,
> 500,inactive,,C=CCN(C)C(=O)C(NC(=O)[C@@H]1CCCN1C(=O)[C@@H](NC(=O)OC(C)(C)C)C(C)C)C(C)C (stereo not given in full),,,,36.2553,,,,
> 500,inactive,,CC(C)C(NC(=O)[C@@H]1CCCN1C(=O)[C@@H](NC(=O)OC(C)(C)C)C(C)C)C(=O)N(C)C (stereo partly drawn) (Boc-Val-Pro-[ξV]-NMe2),,,,30.9343,,,,
> 500,inactive,,CC(C)C(NC(=O)[C@@H]1CCCN1C(=O)[C@@H](NC(=O)OC(C)(C)C)C(C)C)C(=O)c1nccs1 (mixture of isomers),,,,33.1,1.983,,,
> 500,inactive,,CC(C)C(CO)NC(=O)[C@@H]1CCCN1C(=O)[C@@H](NC(=O)OC(C)(C)C)C(C)C (mixture of isomers),,,,34.6007,,,,
321,1.06,,CC(C)C(NC(=O)[C@@H]1CCCN1C(=O)[C@@H](NC(=O)OC(C)(C)C)C(C)C)C(=O)c1nc2ccccc2s1 (mixture of isomers),> 500,2.6,> 500,2.539,0.04744,,,4
